According to ChEMBL document CHEMBL3414459, “Phenolic thio- and selenosemicarbazones as multi-target drugs” (Eur J Med Chem, 2015):
Activity calls are given as the source filed them. The rule behind the calls is not given here.

Legend:
[1] = Inhibition of baker's yeast alpha-glucosidase using p-nitrophenyl-alpha-D-glucopyranoside substrate assessed as reduction in p-nitrophenolate formation
How it was run: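 Run in 0.1 M phosphate buffer, pH 6.8, with 5% (v/v) DMSO. […] Enzyme started the reaction at 25 °C, and p-nitrophenolate was followed at 400 nm. Percent inhibition came from rates with and without inhibitor. Where inhibition exceeded 50%, Ki and mode were derived by Lineweaver–Burk, using substrate 0.25–4.0 Km and 2–3 fixed inhibitor concentrations.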

[2] = Inhibition of baker's yeast alpha-glucosidase using p-nitrophenyl-alpha-D-glucopyranoside substrate assessed as reduction in p-nitrophenolate formation at 500 uM; details: Saccharomyces bayanus
How it was run: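 α-Glucosidase in 0.1 M phosphate buffer pH 6.8 with p-nitrophenyl-α-D-glucopyranoside at K_M (250 µM; K_M 0.25 mM). Inhibitor at 500 µM final or DMSO, DMSO 5% v/v.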

[3] = system: T47D; assay: Antiproliferative activity against human T47D cells after 48 hrs by sulforhodamine B assay; type: functional
How it was run: (§1)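 Exponentially growing cells trypsinized into penicillin/streptomycin medium, >97% viable by trypan blue. Seeded per well: 10,000 (A549, HBL-100, HeLa, SW1573), 15,000 (T-47D), 20,000 (WiDr). Treatment began day 1, DMSO stocks 40 mM, 0.25% DMSO as control, triplicate, 48 h. Cells fixed with cold TCA 60 min at 4 °C, SRB stained, OD492 read, medium background subtracted.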

[4] = Antioxidant activity assessed as H2O2 scavenging activity at 100 uM incubated for 20 mins by phenol red based assay; type: physicochemical
How it was run: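 Compound at 100 µM final, or DMSO control, in 0.1 M phosphate buffer pH 7.4 with H2O2 and 0.1 M NaCl, incubated in the dark at 37 °C for 20 min. Phenol red (0.2 mg/mL) and horseradish peroxidase (0.1 mg/mL) added, 15 min at 37 °C. NaOH added, 10 min at rt, A610 read. % reduction = (A_control − A_sample)/A_control × 100.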

[5] = system: WiDr; assay: Antiproliferative activity against human WiDr cells after 48 hrs by sulforhodamine B assay; type: functional; how it was run: as §1
[6] = Antioxidant activity assessed as DPPH free radical scavenging activity incubated for 30 mins; type: physicochemical
How it was run: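 DPPH in HPLC-grade solvent mixed with compound in DMSO at 7 concentrations, or with DMSO alone as control. Kept in the dark at rt for 30 min, then A515 read against a blank. % DPPH remaining = A_sample/A_control × 100, plotted against concentration; EC50 taken from the straight line. Triplicate.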

[7] = system: A549; assay: Antiproliferative activity against human A549 cells after 48 hrs by sulforhodamine B assay; type: functional; details: A549, 48 h; how it was run: as §1
[8] = system: SW1573; assay: Antiproliferative activity against human SW1573 cells after 48 hrs by sulforhodamine B assay; type: functional; details: SW1573, 48 h; how it was run: as §1
[9] = Antioxidant activity assessed as inhibition of the lipid peroxidation at 0.74 mM incubated for 24 hrs by ferric thiocyanate method; type: physicochemical; details: 740 µM
How it was run: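 Ferric thiocyanate method at 0.74 mM. 10.0 mM DMSO stock combined with methanolic linoleic acid in 0.2 M phosphate buffer pH 7.0. AAPH added, then 24 h at 50 °C in the dark; DMSO served as control. An aliquot was diluted in H2O–DMSO with NH4SCN and FeCl2 in HCl. After 3 min at rt, A546 read. % inhibition relative to control.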

[10] = system: HeLa; assay: Antiproliferative activity against human HeLa cells after 48 hrs by sulforhodamine B assay; type: functional; how it was run: as §1
[11] = Antiproliferative activity against human HBL100 cells after 48 hrs by sulforhodamine B assay; type: functional; details: HBL-100, 48 h; how it was run: as §1
[12] = Potency index, ratio of IC50 for hydroxytyrosol to IC50 for test compound for antioxidant activity assessed as DPPH free radical scavenging activity incubated for 30 mins
[13] = Pro-oxidant activity assessed as hydroxyl radical generation through deoxyribose degradation by measuring change in absorbance at 0.83 mM by TBARS based spectrophotometry; type: ADME; details: 830 µM
How it was run: (§2)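 Modified Halliwell deoxyribose assay with the compound at the stated concentration in 0.1 M phosphate buffer pH 7.4, with 2-deoxyribose, H2O2, and FeCl3 premixed with EDTA. Heated 1 h at 37 °C, then TBA in NaOH and trichloroacetic acid added and heated 15 min at 100 °C. Cooled, A532 read; DMSO as control. Repeated without deoxyribose to account for TBARS interference.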

[14] = Inhibition of baker's yeast alpha-glucosidase using p-nitrophenyl-alpha-D-glucopyranoside substrate assessed as inhibition constant for enzyme-compound binding by measuring reduction in p-nitrophenolate formation; design: species or system Saccharomyces cerevisiae
How it was run: (§3)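 Same α-glucosidase conditions: pH 6.8 phosphate buffer, 25 °C, A400 for p-nitrophenolate, 5% DMSO. Done for inhibitors exceeding 50% inhibition at 500 µM. Rates measured at 5 substrate concentrations from 0.25 to 4.0 K_m, each at a fixed inhibitor concentration, using 2–3 inhibitor concentrations. Lineweaver–Burk double reciprocal plots gave the inhibition mode and constants K_ia (E) and K_ib (ES).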

[15] = Inhibition of baker's yeast alpha-glucosidase using p-nitrophenyl-alpha-D-glucopyranoside substrate assessed as inhibition constant for enzyme-substrate-compound binding by measuring reduction in p-nitrophenolate formation; how it was run: as §3
[16] = Mixed inhibition of baker's yeast alpha-glucosidase using p-nitrophenyl-alpha-D-glucopyranoside substrate assessed as reduction in p-nitrophenolate formation by Lineweaver-Burk plot; details: Saccharomyces bayanus; how it was run: as §3
[17] = Pro-oxidant activity assessed as hydroxyl radical generation through deoxyribose degradation by measuring change in absorbance at 0.083 mM by TBARS based spectrophotometry; type: ADME; details: 83 µM; how it was run: as §2
[18] = Pro-oxidant activity assessed as hydroxyl radical generation through deoxyribose degradation by measuring change in absorbance at 0.42 mM by TBARS based spectrophotometry; type: ADME; details: 420 µM; how it was run: as §2
[19] = Pro-oxidant activity assessed as hydroxyl radical generation through deoxyribose degradation by measuring change in absorbance at 0.17 mM by TBARS based spectrophotometry; type: ADME; details: 170 µM; how it was run: as §2
[20] = system: Saccharomyces bayanus; assay: Non-competitive inhibition of baker's yeast alpha-glucosidase using p-nitrophenyl-alpha-D-glucopyranoside substrate assessed as reduction in p-nitrophenolate formation by Lineweaver-Burk plot; how it was run: as §3
[21] = system: Saccharomyces bayanus; assay: Potency index, ratio of Ki for acarbose to Ki for compound against baker's yeast alpha-glucosidase using p-nitrophenyl-alpha-D-glucopyranoside substrate assessed as reduction in p-nitrophenolate formation
[22] = system: Saccharomyces bayanus; assay: Un-competitive inhibition of baker's yeast alpha-glucosidase using p-nitrophenyl-alpha-D-glucopyranoside substrate assessed as reduction in p-nitrophenolate formation by Lineweaver-Burk plot; how it was run: as §3

SMILES | inhibition [2] | GI50 [3] | inhibition (INH) [4] | GI50 [5] | EC50 [6] | GI50 [7] | GI50 [8] | inhibition (INH) [9] | GI50 [10] | GI50 [11] | Ratio IC50 [12] | Activity [13] | Ki [14] | Ki [15] | inhibition [16] | other results
C[C@H]1O[C@H](O[C@H]2[C@H](O)[C@@H](O)[C@@H](O[C@H]3[C@H](O)[C@@H](O)C(O)O[C@@H]3CO)O[C@@H]2CO)[C@H](O)[C@@H](O)[C@@H]1N[C@H]1C=C(CO)[C@@H](O)[C@H](O)[C@H]1O (some centres undefined) [ACARBOSE] | – | – | – | – | – | – | – | – | – | – | – | – | – | – | – | Ki [1]: 77.9 µM
O=Cc1ccc(O)c(O)c1 [PROTOCATECHUALDEHYDE] | inactive | > 100 µM | 78.3% | > 100 µM | 6.57 µM | 42 µM | 54 µM | 35.7% | 49 µM | > 100 µM | – | – | – | – | – | –
NNC(=[Se])Nc1cccc2ccccc12 | 14% | – | 56.9% | – | 6.65 µM | – | – | 21.9% | – | – | < 3 | 0.064 | – | – | – | –
O=Cc1ccc(O)cc1 [4-HYDROXYBENZALDEHYDE] | inactive | > 100 µM | Not Active | > 100 µM | > 250 µM | > 100 µM | > 100 µM | Not Active | > 100 µM | > 100 µM | – | – | – | – | – | –
Oc1cc(/C=N/NC(=[Se])Nc2cccc3ccccc23)cc(O)c1O | 98% | 2.7 µM | 38.1% | 3.6 µM | 8.87 µM | 1.7 µM | 2.9 µM | 24.3% | 2.3 µM | 2.4 µM | – | 0.067 | 154 µM | 70.3 µM | Active | –
Oc1cc(/C=N/NC(=S)Nc2ccccc2)cc(O)c1O | 70% | 61 µM | 80% | > 100 µM | 7 µM | 9.3 µM | 49 µM | 59.9% | 32 µM | 71 µM | < 3 | – | 297 µM | 86.2 µM | Active | –
Oc1ccc(/C=N/NC(=[Se])Nc2cccc3ccccc23)cc1O | 95% | 2.5 µM | 46.3% | 2.8 µM | 18.2 µM | 1.1 µM | 3.2 µM | 72% | 2.2 µM | 2.6 µM | – | 0.079 | 57.8 µM | 69.8 µM | Active | Activity [17]: 0.097; Activity [18]: 0.041; Activity [19]: 0.037
Oc1ccc(/C=N/NC(=S)Nc2ccccc2)cc1O | 68% | 25 µM | 79.3% | 27 µM | 9.27 µM | 1.6 µM | 24 µM | 72% | 7 µM | 35 µM | < 3 | – | 708 µM | 134 µM | Active | –
O=Cc1cc(O)c(O)c(O)c1 | inactive | 43 µM | 79.1% | 39 µM | 15.3 µM | 7.3 µM | 38 µM | Not Active | 16 µM | 72 µM | – | – | – | – | – | –
Oc1cc(/C=N/NC(=[Se])Nc2ccccc2)cc(O)c1O | 95% | 2.9 µM | 64% | 3.7 µM | 4.87 µM | 1.5 µM | 3.9 µM | 65.7% | 2.1 µM | 2 µM | < 3 | – | 30.3 µM | 78.4 µM | Active | –
Oc1ccc(/C=N/NC(=[Se])Nc2ccccc2)cc1O | 81% | 3.7 µM | 69% | 3.2 µM | 8.77 µM | 2.6 µM | 5.8 µM | 66.5% | 3.3 µM | 3.8 µM | < 3 | 0.097 | 201 µM | – | – | inhibition [20]: Active
Oc1ccc(/C=N/NC(=[Se])Nc2ccccc2)cc1 | 62% | 7.2 µM | 72.5% | 16 µM | 27.8 µM | 1.4 µM | 19 µM | 31% | 3.7 µM | 13 µM | – | 0.087 | 336 µM | – | – | inhibition [20]: Active
Oc1cc(O)c(/C=N/NC(=S)Nc2ccccc2)cc1O | 100% | 10 µM | Not Active | 30 µM | 13.9 µM | 1.2 µM | 30 µM | 56.8% | 19 µM | 29 µM | – | 0.067 | 9.6 µM | – | – | inhibition [20]: Active; Ratio Ki [21]: 8
O=Cc1cc(O)c(O)cc1O | inactive | > 100 µM | 80.3% | > 100 µM | 5.97 µM | > 100 µM | > 100 µM | 56.1% | > 100 µM | > 100 µM | – | – | – | – | – | –
OCCc1ccc(O)c(O)c1 [HYDROXYTYROSOL] | – | – | – | – | 13.8 µM | – | – | – | – | – | – | – | – | – | – | –
O=c1[nH]cc(F)c(=O)[nH]1 [FLUOROURACIL] | – | 47 µM | – | 49 µM | – | – | 4.3 µM | – | 15 µM | 5.5 µM | – | – | – | – | – | –
Oc1ccc(/C=N/NC(=S)Nc2ccccc2)cc1 | 52% | 88 µM | 79.5% | 61 µM | 90.1 µM | 34 µM | 35 µM | 5.5% | 42 µM | 43 µM | – | 0.094 | – | 213 µM | – | inhibition [22]: Active
Oc1cc(O)c(/C=N/NC(=[Se])Nc2cccc3ccccc23)cc1O | 95% | 3.5 µM | 4.5% | 5.2 µM | 10.7 µM | 1.7 µM | 5 µM | 43% | 3 µM | 4 µM | < 3 | – | 33 µM | 76.8 µM | Active | –
